Laboratory results from ChEMBL document CHEMBL1154693, “Discovery of trans-4-[1-[[2,5-Dichloro-4-(1-methyl-3-indolylcarboxamido)phenyl]acetyl]-(4S)-methoxy-(2S)-pyrrolidinylmethoxy]cyclohexanecarboxylic acid: an orally active, selective very late antigen-4 antagonist” (J Med Chem, 2009).

Tests used:
Mus musculus [1] = experiment: Antiinflammatory activity in Ascaris suum antigen-induced BALB/c AnNCrj mouse asthma model assessed as inhibition of eosinophil infiltration in BAL fluid at 5 mg.kg, po bid administered 15 mins before and 8, 24 and 32 hrs after antigen challenge measured 48 hrs after antigen challenge; assay type: functional
In short: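 Female BALB/c AnNCrj mice given cyclophosphamide 150 mg/kg po (day 0), sensitized ip with Ascaris suum extract plus alum on days 2 and 14, challenged intratracheally day 22. Compound in 0.5% MC/0.03% Tween 80 po 15 min before and 8, 24, 32 h after challenge; BAL at 48 h, eosinophils from total count times Wright-stained differential.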

[2] = Drug level in BALB/c mouse serum at 10 mg/kg, po after 15 mins; assay type: ADME, organism-based; set-up: dose 10 mg/kg, route oral; conditions: read-out: Drug uptake
In short: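 Serum (final 0.01-10%) assayed in the VLA-4/VCAM-1 binding assay, and concentration estimated from a calibration curve of compound spiked into untreated mouse serum.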

Integrin alpha-4/beta-1 [3] = biological target: T1, Integrin alpha-4/beta-1 (Homo sapiens, UniProt P05556+P13612); experiment: Inhibition of europium labeled human VCAM1/Fc chimera binding to human VLA-4 alpha-4-beta-1 expressed in Chinese hamster 4B4 cells in presence of 3% HSA by fluorimetric assay; assay type: cell-based
T1 sequence (P05556 whole entry): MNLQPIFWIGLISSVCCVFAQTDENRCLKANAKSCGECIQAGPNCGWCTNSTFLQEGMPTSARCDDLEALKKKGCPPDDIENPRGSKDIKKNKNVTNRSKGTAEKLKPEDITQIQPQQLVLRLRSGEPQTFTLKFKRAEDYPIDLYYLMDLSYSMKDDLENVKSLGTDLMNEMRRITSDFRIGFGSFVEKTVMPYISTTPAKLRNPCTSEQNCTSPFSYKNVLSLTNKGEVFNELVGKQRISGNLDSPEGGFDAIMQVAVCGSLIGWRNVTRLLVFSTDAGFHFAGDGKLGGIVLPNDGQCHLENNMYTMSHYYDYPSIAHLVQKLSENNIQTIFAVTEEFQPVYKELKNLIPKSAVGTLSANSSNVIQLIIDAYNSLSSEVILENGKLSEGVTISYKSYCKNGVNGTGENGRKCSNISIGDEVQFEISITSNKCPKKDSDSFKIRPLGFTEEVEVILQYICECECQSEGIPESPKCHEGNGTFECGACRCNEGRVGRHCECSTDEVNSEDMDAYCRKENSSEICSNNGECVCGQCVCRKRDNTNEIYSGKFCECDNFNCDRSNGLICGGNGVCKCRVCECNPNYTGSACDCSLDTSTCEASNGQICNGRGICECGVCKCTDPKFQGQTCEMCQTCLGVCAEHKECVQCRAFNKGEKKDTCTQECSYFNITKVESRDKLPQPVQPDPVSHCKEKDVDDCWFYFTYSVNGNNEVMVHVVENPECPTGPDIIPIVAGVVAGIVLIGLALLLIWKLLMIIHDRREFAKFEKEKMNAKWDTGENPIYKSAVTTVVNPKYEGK
T1 sequence (P13612 whole entry): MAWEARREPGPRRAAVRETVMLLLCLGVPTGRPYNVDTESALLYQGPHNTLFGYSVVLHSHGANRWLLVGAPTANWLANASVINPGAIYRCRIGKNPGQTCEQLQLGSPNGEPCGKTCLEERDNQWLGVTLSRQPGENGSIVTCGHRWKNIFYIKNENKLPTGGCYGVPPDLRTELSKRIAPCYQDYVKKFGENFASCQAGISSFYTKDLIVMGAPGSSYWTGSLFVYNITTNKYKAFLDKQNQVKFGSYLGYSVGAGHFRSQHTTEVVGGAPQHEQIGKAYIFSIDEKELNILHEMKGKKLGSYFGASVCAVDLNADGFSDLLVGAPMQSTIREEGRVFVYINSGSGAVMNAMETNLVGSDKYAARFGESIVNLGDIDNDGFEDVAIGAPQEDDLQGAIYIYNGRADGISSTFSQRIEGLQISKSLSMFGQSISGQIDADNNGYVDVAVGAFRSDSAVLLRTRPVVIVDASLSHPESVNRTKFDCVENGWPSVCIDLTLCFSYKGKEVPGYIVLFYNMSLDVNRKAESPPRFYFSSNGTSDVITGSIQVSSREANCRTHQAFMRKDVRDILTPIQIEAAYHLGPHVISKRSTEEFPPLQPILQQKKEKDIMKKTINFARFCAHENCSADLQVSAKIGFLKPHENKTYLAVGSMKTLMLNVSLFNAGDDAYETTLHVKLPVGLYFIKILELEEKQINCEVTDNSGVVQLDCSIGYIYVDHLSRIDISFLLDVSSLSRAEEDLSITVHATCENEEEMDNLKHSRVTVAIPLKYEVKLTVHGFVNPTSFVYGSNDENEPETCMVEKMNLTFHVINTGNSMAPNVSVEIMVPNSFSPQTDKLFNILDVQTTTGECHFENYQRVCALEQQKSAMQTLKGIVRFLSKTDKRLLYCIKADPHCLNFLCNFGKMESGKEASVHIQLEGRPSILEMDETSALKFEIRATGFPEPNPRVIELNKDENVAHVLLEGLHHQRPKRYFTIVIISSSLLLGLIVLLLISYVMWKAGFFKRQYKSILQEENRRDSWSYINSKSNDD
In short: (§1)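 CHO-K1 4B4 cells transfected with human α4 and β1, plated at 3 × 10⁵ cells/mL and cultured 2 days, washed with HEPES pH 7.5 buffer containing Ca, Mg, Mn. Compound plus Eu-labeled human VCAM-1/Fc (final 1 nM), with or without human serum albumin, 60 min at room temperature; washed, Eu time-resolved fluorescence read; duplicates.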

[4] = Clearance in Sprague-Dawley rat at 1 mg/kg, iv; assay type: ADME, organism-based; set-up: dose 1 mg/kg, route intravenous; conditions: in vivo
In short: (§2)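 Male Sprague-Dawley rats (7 weeks), fasted 18 h, four per group. 1 mg/kg oral in 0.5% MC or iv in saline, each with 3 equiv NaOH. Plasma drawn at 0.08 (iv) or 0.25 (po), 0.5, 1, 2 and 6 h; LC/MS/MS quantitation, noncompartmental parameters.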

Mus musculus [5] = experiment: Toxicity in BALB/c AnNCrj mouse assessed as induction of cholestatic liver injury at 50 mg/kg, iv for 2 days; assay type: organism-based; set-up: dose 50 mg/kg, route intravenous; conditions: in vivo, 48 h
In short: (§3)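 Mice dosed iv at 50 mg/kg or orally at 25 or 200 (mg/kg)/day for 2 days, then assessed for liver injury.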

Integrin alpha-4/beta-1 [6] = biological target: T1, Integrin alpha-4/beta-1; experiment: Inhibition of europium labeled human VCAM1/Fc chimera binding to human VLA-4 alpha-4-beta-1 expressed in Chinese hamster 4B4 cells by fluorimetric assay; assay type: cell-based
Mus musculus [7] = experiment: Toxicity in BALB/c AnNCrj mouse assessed as induction of cholestatic liver injury at 25 mg/kg, po for 2 days; assay type: organism-based; set-up: dose 25 mg/kg, route oral; conditions: in vivo, 48 h; in short: as §3
[8] = Volume of distribution at steady state in Sprague-Dawley rat at 1 mg/kg, iv; assay type: ADME, organism-based; set-up: dose 1 mg/kg, route intravenous; conditions: in vivo, read-out: Vdss; in short: as §2
[9] = Half life in Sprague-Dawley rat at 1 mg/kg, iv; assay type: ADME, organism-based; set-up: dose 1 mg/kg, route intravenous; conditions: in vivo; in short: as §2
Integrin alpha-4/beta-1 [10] = biological target: T1, Integrin alpha-4/beta-1; experiment: Inhibition of europium labeled human VCAM1/Fc chimera binding to human VLA-4 alpha-4-beta-1 expressed in Chinese hamster 4B4 cells at 1.7 uM by fluorimetric assay; assay type: cell-based; in short: as §1
Integrin alpha-4/beta-1 [11] = biological target: T1, Integrin alpha-4/beta-1; experiment: Inhibition of europium labeled human VCAM1/Fc chimera binding to human VLA-4 alpha-4-beta-1 expressed in Chinese hamster 4B4 cells at 1.7 uM in presence of 3% HSA by fluorimetric assay; assay type: cell-based; in short: as §1
in vivo = conditions: rat, plasma
[12] = Oral bioavailability in rat; conditions: in vivo
Integrin alpha-4/beta-1 [13] = biological target: T1, Integrin alpha-4/beta-1; experiment: Inhibition of europium labeled human VCAM1/Fc chimera binding to human VLA-4 alpha-4-beta-1 expressed in Chinese hamster 4B4 cells at 1.8 uM in presence of 3% HSA by fluorimetric assay; assay type: cell-based; in short: as §1
Integrin alpha-4/beta-1 [14] = biological target: T1, Integrin alpha-4/beta-1; experiment: Inhibition of europium labeled human VCAM1/Fc chimera binding to human VLA-4 alpha-4-beta-1 expressed in Chinese hamster 4B4 cells at 2 uM by fluorimetric assay; assay type: cell-based; in short: as §1
Integrin alpha-4/beta-1 [15] = biological target: T1, Integrin alpha-4/beta-1; experiment: Inhibition of europium labeled human VCAM1/Fc chimera binding to human VLA-4 alpha-4-beta-1 expressed in Chinese hamster 4B4 cells at 2 uM in presence of 3% HSA by fluorimetric assay; assay type: cell-based; in short: as §1

Compound | concentration at 0.25 h [2] [ng/mL] | IC50 (Integrin alpha-4/beta-1 [3]) [nM] | IC50 (Integrin alpha-4/beta-1 [6]) [nM] | further results
Cn1cc(C(=O)Nc2cc(F)c(CC(=O)N3C[C@@H](F)C[C@H]3CO[C@H]3CC[C@H](C(=O)O)CC3)cc2Cl)c2ccccc21 | 11400 | 284 | 5 | inhibition (INH) (Mus musculus [1]): 57%; clearance [4]: 2.6 mL/min/kg; Activity (Mus musculus [5]): Toxic; Activity (Mus musculus [7]): Toxic; Vd [8]: 0.153 L/kg; half-life [9]: 54 min
O=C(Cc1ccc(Nc2nc3ccc(F)cc3o2)c(Cl)c1)N1C[C@@H](F)C[C@H]1CO[C@H]1CC[C@H](C(=O)O)CC1 | – | 630 | 20 | –
O=C(Nc1cc(F)c(CC(=O)N2C[C@@H](F)C[C@H]2CO[C@H]2CC[C@H](C(=O)O)CC2)cc1Cl)N1CCc2ccccc21 | 2960 | 171 | 2.7 | –
CC(C)n1cc(C(=O)Nc2ccc(CC(=O)N3C[C@@H](F)C[C@H]3CO[C@H]3CC[C@H](C(=O)O)CC3)cc2Cl)c2ccccc21 | – | – | – | inhibition (Integrin alpha-4/beta-1 [10]): 41%; inhibition (Integrin alpha-4/beta-1 [11]): 8%
Cc1ccccc1NC(=O)Nc1ccc(CC(=O)N2C[C@@H](F)C[C@H]2COc2ccc(C(=O)O)cc2)cc1Cl | – | – | – | clearance (in vivo): 31.5 mL/min/kg; bioavailability [12]: 11%
Cc1ccccc1Nc1nc2ccc(CC(=O)N3C[C@@H](F)C[C@H]3CO[C@H]3CC[C@H](C(=O)O)CC3)c(F)c2o1 | 363 | 70 | 3 | –
Cc1cc(F)ccc1Nc1nc2ccc(CC(=O)N3C[C@@H](F)C[C@H]3CO[C@H]3CC[C@H](C(=O)O)CC3)c(F)c2o1 | – | 1680 | 12 | –
O=C(Nc1cc(F)c(CC(=O)N2C[C@@H](F)C[C@H]2CO[C@H]2CC[C@H](C(=O)O)CC2)cc1Cl)c1nccc2ccccc12 | – | 1670 | 32 | –
O=C(Nc1cc(F)c(CC(=O)N2C[C@@H](F)C[C@H]2CO[C@H]2CC[C@H](C(=O)O)CC2)cc1Cl)c1noc2ccccc12 | – | – | 128 | inhibition (Integrin alpha-4/beta-1 [11]): 19%
Cn1cc(C(=O)Nc2cc(Cl)c(CC(=O)N3C[C@@H](F)C[C@H]3CO[C@H]3CC[C@H](C(=O)O)CC3)cc2Cl)c2ccccc21 | 1880 | 241 | 5.5 | –
Cn1cc(C(=O)Nc2cc(F)c(CC(=O)N3C[C@@H](O)C[C@H]3CO[C@H]3CC[C@H](C(=O)O)CC3)cc2Cl)c2ccccc21 | 452 | 45 | 6.4 | –
O=C(Cc1ccc(Nc2nc3cccc(F)c3o2)c(Cl)c1)N1C[C@@H](F)C[C@H]1CO[C@H]1CC[C@H](C(=O)O)CC1 | – | 1030 | 40 | –
O=C(Nc1ccc(CC(=O)N2C[C@@H](F)C[C@H]2CO[C@H]2CC[C@H](C(=O)O)CC2)cc1Cl)c1c[nH]c2ccccc12 | 193 | 3.9 | 0.53 | clearance [4]: 61.1 mL/min/kg; Vd [8]: 0.668 L/kg; half-life [9]: 12 min
O=C(Nc1ccc(CC(=O)N2C[C@@H](F)C[C@H]2CO[C@H]2CC[C@H](C(=O)O)CC2)cc1Cl)c1nccc2ccccc12 | – | 418 | 14 | –
O=C(Nc1cc(F)c(CC(=O)N2C[C@@H](F)C[C@H]2CO[C@H]2CC[C@H](C(=O)O)CC2)cc1Cl)c1nsc2ccccc12 | 307 | 176 | 7.5 | –
Cn1cc(C(=O)Nc2cc(Cl)c(CC(=O)N3C[C@@H](O)C[C@H]3CO[C@H]3CC[C@H](C(=O)O)CC3)cc2Cl)c2ccccc21 | 93 | 70 | 7.8 | –
O=C(Cc1ccc(Nc2nc3cc(F)ccc3o2)c(Cl)c1)N1C[C@@H](F)C[C@H]1CO[C@H]1CC[C@H](C(=O)O)CC1 | 358 | 223 | 7.3 | –
Cc1c(F)cccc1Nc1nc2ccc(CC(=O)N3C[C@@H](F)C[C@H]3CO[C@H]3CC[C@H](C(=O)O)CC3)c(F)c2o1 | – | – | 47 | inhibition (Integrin alpha-4/beta-1 [13]): 13%
Cc1cccc2oc(Nc3ccc(CC(=O)N4C[C@@H](F)C[C@H]4CO[C@H]4CC[C@H](C(=O)O)CC4)cc3Cl)nc12 | – | 290 | 12 | –
O=C(Cc1ccc(Nc2nc3ccccc3o2)c(Cl)c1)N1C[C@@H](F)C[C@H]1CO[C@H]1CC[C@H](C(=O)O)CC1 | 508 | 138 | 5.9 | –
O=C(Nc1cc(F)c(CC(=O)N2C[C@@H](F)C[C@H]2CO[C@H]2CC[C@H](C(=O)O)CC2)cc1Cl)c1n[nH]c2ccccc12 | 848 | 108 | 8.5 | –
Cn1cc(C(=O)Nc2ccc(CC(=O)N3C[C@@H](F)C[C@H]3CO[C@H]3CC[C@H](C(=O)O)CC3)cc2Cl)c2ccccc21 | 5160 | 92 | 2.6 | inhibition (INH) (Mus musculus [1]): 13%; clearance [4]: 5 mL/min/kg; Vd [8]: 0.139 L/kg; half-life [9]: 42 min
Cc1ccccc1Cc1nc2ccc(CC(=O)N3C[C@@H](F)C[C@H]3CO[C@H]3CC[C@H](C(=O)O)CC3)cc2o1 | – | – | – | inhibition (Integrin alpha-4/beta-1 [14]): 33%; inhibition (Integrin alpha-4/beta-1 [15]): 7%
CO[C@H]1C[C@@H](CO[C@H]2CC[C@H](C(=O)O)CC2)N(C(=O)Cc2cc(Cl)c(NC(=O)c3cn(C)c4ccccc34)cc2F)C1 | 9400 | 36 | 2.9 | inhibition (INH) (Mus musculus [1]): 30%
O=C(Nc1ccc(CC(=O)N2C[C@@H](F)C[C@H]2CO[C@H]2CC[C@H](C(=O)O)CC2)cc1Cl)c1nsc2ccccc12 | 2150 | 196 | 2.7 | –
CCn1cc(C(=O)Nc2ccc(CC(=O)N3C[C@@H](F)C[C@H]3CO[C@H]3CC[C@H](C(=O)O)CC3)cc2Cl)c2ccccc21 | – | – | 204 | inhibition (Integrin alpha-4/beta-1 [11]): 21%
Cn1cc(C(=O)Nc2cc(F)c(CC(=O)N3CCC[C@H]3CO[C@H]3CC[C@H](C(=O)O)CC3)cc2Cl)c2ccccc21 | – | 370 | 12 | –
Cc1ccc(F)cc1Nc1nc2ccc(CC(=O)N3C[C@@H](F)C[C@H]3CO[C@H]3CC[C@H](C(=O)O)CC3)cc2o1 | 448 | 131 | 4.4 | –
O=C(Nc1ccc(CC(=O)N2C[C@@H](F)C[C@H]2CO[C@H]2CC[C@H](C(=O)O)CC2)cc1Cl)N1CCc2ccccc21 | 1100 | 83 | 1.9 | –
Cc1ccc(F)cc1Nc1nc2ccc(CC(=O)N3C[C@@H](F)C[C@H]3CO[C@H]3CC[C@H](C(=O)O)CC3)c(F)c2o1 | 912 | 439 | 2.8 | –
